Data on 3 molecules can be found in ChEMBL document CHEMBL1125812, “Synthesis of two cyclopentenyl-3-deazapyrimidine carbocyclic nucleosides related to cytidine and uridine” (1991).

Common to all, as to type: functional
Holding throughout (details): Mus musculus

For experiment [1], the system named is L1210. The experiment is described as follows: Compound was evaluated for the ability to inhibit L1210 tumor cell growth a concentration of 100 uM. The gist of the method: (§1)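 L1210 cells seeded at 0.15 × 10^5 cells/mL in Fisher's medium with 10% heat-inactivated horse serum. Drug exposure was continuous for 48 h, and cell number was counted with a Coulter counter. Percent inhibition was calculated relative to untreated control cultures, which reached 4.5 × 10^5 cells/mL.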

Experiment [2] concerns L1210. The experiment in a line: Compound was evaluated for the ability to inhibit L1210 tumor cell growth a concentration of 1 uM. In short, it runs like this: as §1
In experiment [3] the test system is L1210. The experiment in a line: Compound was evaluated for the ability to inhibit L1210 tumor cell growth a concentration of 10 uM. In short, it runs like this: as §1
Experiment [4] concerns L1210. The experiment in a line: Compound was evaluated for the ability to inhibit L1210 tumor cell growth a concentration of 1000 uM. In short, it runs like this: as §1

The inhibition is the change of the read-out against control, counted positive when it falls. Read a low inhibition as a weak effect. Regarding `O=c1cc(O)ccn1[C@@H]1C=C(CO)[C@@H](O)[C@H]1O`, in the experiment with L1210 [1], the inhibition at 100 µM came out at 66%. Besides, in the experiment with L1210 [2], 1 µM produced 8% inhibition. Testing at 10 µM in the experiment with L1210 [3] gave an inhibition of 45%. Further, in the experiment with L1210 [4], at 1000 µM the inhibition was 75%.

`Nc1ccn([C@@H]2C=C(CO)[C@@H](O)[C@H]2O)c(=O)n1` showed an inhibition at 100 µM with L1210 [1] of 93%. The molecule also returned an inhibition at 1 µM in the experiment with L1210 [2] of 93%. The molecule further had an inhibition at 10 µM in the experiment on L1210 [3] of 93%.

In the experiment on L1210 [1], `Nc1ccn([C@@H]2C=C(CO)[C@@H](O)[C@H]2O)c(=O)c1` returned an inhibition at 100 µM of 0%. In the experiment on L1210 [2], the inhibition at 1 µM amounted to 0%. In addition, the inhibition at 10 µM with L1210 [3] stood at 0%. Besides, the inhibition at 1000 µM with L1210 [4] came out at 15%.
